These results are taken from ChEMBL document CHEMBL1128267, “Dicationic diarylfurans as anti-Pneumocystis carinii agents” (J Med Chem, 1995).

Series [1] deals with Pneumocystis carinii. In words: In vivo activity against pneumocystis carinii was determined as toxicity which indicates the death of animals and counted cysts in a blinding protocol in lung tissue reported as % of saline treated control at a dose of 4.8 uM/Kg/day. It counts as organism-based. In outline: (§1)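 Dosed intravenously unless otherwise marked (some oral). Toxicity graded on a severity scale where larger values are more severe and values above 2 mean some animals died. Cysts in lung tissue counted under a blinded protocol and expressed as percent of saline-treated controls.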

Series [2] concerns Pneumocystis carinii. In words: In vivo activity against pneumocystis carinii was determined as toxicity which indicates the death of animals at a dose of 4.8 uM/Kg/day. It is filed as organism-based. In short, it runs like this: (§2)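 Dosing intravenous unless otherwise noted; daily dose in μM/kg/day. Toxicity graded on a numerical severity scale where higher scores mean more severe toxicity and scores above 2 mean some animals died.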

The test system of another series is Giardia intestinalis. As to the kind of experiment: Inhibitory activity for 50% on growth of Giardia lamblia in cell culture. It is filed as functional, organism-based. The conditions noted are these: Giardia duodenalis.
Series [3] concerns the target DNA topoisomerase II (Giardia lamblia). As to the kind of experiment: Inhibitory activity for 50% on topoisomerase II isolated from Giardia lamblia.
Series [4] deals with Pneumocystis carinii. In words: In vivo activity against pneumocystis carinii was determined as toxicity which indicates the death of animals and counted cysts in a blinding protocol in lung tissue reported as % of saline treated control at a dose of 2.3 uM/Kg/day. It counts as organism-based. In outline:
as §1

Series [5] relates to Pneumocystis carinii. As to the kind of experiment: In vivo activity against pneumocystis carinii was determined as toxicity which indicates the death of animals and counted uM/Kg/day. It is filed as organism-based. In short, it runs like this:
as §1

Series [6] concerns Pneumocystis carinii. As to the kind of experiment: In vivo activity against pneumocystis carinii was determined as toxicity which indicates the death of animals at a dose of 0.18 uM/Kg/day. It is filed as organism-based. In outline:
as §2

Series [7] relates to Pneumocystis carinii. As to the kind of experiment: In vivo activity against pneumocystis carinii was determined as toxicity which indicates the death of animals at a dose of 2.3 uM/Kg/day. It is filed as organism-based. In outline: as §2
Series [8] relates to Pneumocystis carinii. In words: In vivo activity against pneumocystis carinii was determined as toxicity which indicates the death of animals and counted cysts in a blinding protocol in lung tissue reported as % of saline treated control at a dose of 9.2 uM/Kg/day. It is filed as organism-based. In outline:
as §1

The subject of series [9] is Pneumocystis carinii. As to the kind of experiment: In vivo activity against pneumocystis carinii was determined as toxicity which indicates the death of animals at a dose of 9.2 uM/Kg/day. It counts as organism-based. In outline: as §2
Series [10] has as its system Pneumocystis carinii. As to the kind of experiment: In vivo activity against pneumocystis carinii was determined as toxicity which indicates the death of animals and counted cysts in a blinding protocol in lung tissue reported as % of saline treated control at a dose of 10.9 uM/Kg/day). It is filed as organism-based. In outline: as §1
Series [11] relates to Pneumocystis carinii. As to the kind of experiment: In vivo activity against pneumocystis carinii was determined as toxicity which indicates the death of animals at a dose of 10.9 uM/Kg/day. It counts as organism-based. In short, it runs like this:
as §2

The test system of series [12] is Pneumocystis carinii. In words: In vivo activity against pneumocystis carinii was determined as toxicity which indicates the death of animals and counted cysts in a blinding protocol in lung tissue reported as % of saline treated control at a dose of 66.3 (uM/kg/day). It is filed as organism-based. In outline: as §1
The test system of series [13] is Pneumocystis carinii. In words: In vivo activity against pneumocystis carinii was determined as toxicity which indicates the death of animals and counted cysts in a blinding protocol in lung tissue reported as % of saline treated control at a dose of 0.027 (uM/kg/day). It is filed as organism-based. In short, it runs like this:
as §1

In series [14] the test system is Pneumocystis carinii. As to the kind of experiment: In vivo activity against pneumocystis carinii was determined as toxicity which indicates the death of animals and counted cysts in a blinding protocol in lung tissue reported as % of saline treated control at a dose of 0.27 (uM/kg/day). It is filed as organism-based. In outline:
as §1

Series [15] relates to Pneumocystis carinii. In words: In vivo activity against pneumocystis carinii was determined as toxicity which indicates the death of animals and counted cysts in a blinding protocol in lung tissue reported as % of saline treated control at a dose of 13.3 (uM/kg/day). It counts as organism-based. In outline: as §1
Series [16] relates to Pneumocystis carinii. In words: In vivo activity against pneumocystis carinii was determined as toxicity which indicates the death of animals and counted cysts in a blinding protocol in lung tissue reported as % of saline treated control at a dose of 2.7 (uM/kg/day). It counts as organism-based. In short, it runs like this: as §1
Series [17] has as its system Pneumocystis carinii. As to the kind of experiment: In vivo activity against pneumocystis carinii was determined as toxicity which indicates the death of animals at a dose of 0.027 (uM/kg/day). It is filed as organism-based. In outline:
as §2

Series [18] relates to Pneumocystis carinii. As to the kind of experiment: In vivo activity against pneumocystis carinii was determined as toxicity which indicates the death of animals at a dose of 0.27 (uM/kg/day). It counts as organism-based. In short, it runs like this: as §2
For series [19], the system named is Pneumocystis carinii. In words: In vivo activity against pneumocystis carinii was determined as toxicity which indicates the death of animals at a dose of 13.3 (uM/kg/day). It is filed as organism-based. In short, it runs like this: as §2
The subject of series [20] is Pneumocystis carinii. As to the kind of experiment: In vivo activity against pneumocystis carinii was determined as toxicity which indicates the death of animals at a dose of 2.7 (uM/kg/day). It counts as organism-based. In outline:
as §2

For series [21], the system named is Pneumocystis carinii. In words: In vivo activity against pneumocystis carinii was determined as toxicity which indicates the death of animals at a dose of 66.3 (uM/kg/day). It is filed as organism-based. In short, it runs like this:
as §2

Series [22] concerns Pneumocystis carinii. As to the kind of experiment: In vivo activity against pneumocystis carinii was determined as toxicity which indicates the death of animals and counted cysts in a blinding protocol in lung tissue reported as % of saline treated control at a dose of 23.3 uM/Kg/day. It counts as organism-based. In outline: as §1
Series [23] has as its system Pneumocystis carinii. As to the kind of experiment: In vivo activity against pneumocystis carinii was determined as toxicity which indicates the death of animals at a dose of 23.3 uM/Kg/day. It counts as organism-based. In short, it runs like this: as §1
Series [24] relates to Pneumocystis carinii. As to the kind of experiment: In vivo activity against pneumocystis carinii was determined as toxicity which indicates the death of animals and counted cysts in a blinding protocol in lung tissue reported as % of saline treated control at a dose of 22.1 (uM/kg/day). It counts as organism-based. In short, it runs like this: as §1
In series [25] the test system is Pneumocystis carinii. As to the kind of experiment: In vivo activity against pneumocystis carinii was determined as toxicity which indicates the death of animals at a dose of 22.1 (uM/kg/day). It is filed as organism-based. In short, it runs like this:
as §2

Structures are written as SMILES.

The compound `Cl.Cl.OCCN1CCN=C1c1ccc(-c2ccc(-c3ccc(C4=NCCN4CCO)cc3)o2)cc1` yielded a Control in the series on Pneumocystis carinii [1] of 107.3%. Also, the “No. of dead animals” value with Pneumocystis carinii [2] worked out at 3. Besides, the IC50 came out at 4.6 µM with Giardia intestinalis and 20 µM in series [3].

On to `Cl.Cl.c1cc(-c2ccc(-c3ccc(C4=NCCCCN4)cc3)o2)ccc1C1=NCCCCN1`, for which the figures for the Control in the series with Pneumocystis carinii [4] and in the series on Pneumocystis carinii [5] were 2.9% and 115.4%, respectively. Moreover, the “No. of dead animals” value with Pneumocystis carinii [6] is on record as 0; in the series with Pneumocystis carinii [7], 3. For the same compound, the IC50 worked out at 0.93 µM in the series with Giardia intestinalis and 1.5 µM in [3].

On to `Cl.Cl.c1cc(-c2ccc(-c3ccc(C4=NC5CCCCC5N4)cc3)o2)ccc1C1=NC2CCCCC2N1` (configuration not stated), for which, in the series on Pneumocystis carinii [8], the Control came to 80.5%. Besides, the “No. of dead animals” value in the series with Pneumocystis carinii [9] came out at 1. Further, the half-inhibitory concentration (IC50) was 4 µM in the series with Giardia intestinalis and 3 µM in [3].

Regarding `CCN1CCN=C1c1ccc(-c2ccc(-c3ccc(C4=NCCN4CC)cc3)o2)cc1.Cl.Cl`, the results for the IC50 (in the series with Giardia intestinalis; in series [3]) were 3.3 µM and 25 µM, respectively.

`Cl.Cl.c1cc(-c2ccc(-c3ccc(C4=NCCCN4)cc3)o2)ccc1C1=NCCCN1` came in with a Control with Pneumocystis carinii [10] of 0.4%. Moreover, the “No. of dead animals” value in the series on Pneumocystis carinii [11] is 2. For the same compound, the IC50 was 0.085 µM with Giardia intestinalis and 0.5 µM in series [3].

Turning to `Cl.Cl.N=C(N)c1ccc(-c2ccc(-c3ccc(C(=N)N)cc3)o2)cc1`, the Control in the series on Pneumocystis carinii [12] turned out to be 28.4%; with Pneumocystis carinii [13], 55.9%; with Pneumocystis carinii [14], 4.8%; in the series on Pneumocystis carinii [15], 2.1%; in the series on Pneumocystis carinii [16] it was 8.3%. The “No. of dead animals” value in the series on Pneumocystis carinii [17], in the series on Pneumocystis carinii [18], with Pneumocystis carinii [19], with Pneumocystis carinii [20] and with Pneumocystis carinii [21] was 0 each time.

For `N[C+](N)c1ccc(-c2ccc(-c3ccc([C+](N)N)cc3)o2)cc1`, in the series with Giardia intestinalis, the IC50 amounted to 0.44 µM.

`Cl.c1cc(-c2ccc(-c3ccc(C4=NCCN4)cc3)o2)ccc1C1=NCCN1` came in with a Control in the series with Pneumocystis carinii [22] of 35.4%. Besides, in the series on Pneumocystis carinii [23], the Toxicity is 2 number of dead animals. The IC50 turned out to be 1.95 µM in the series with Giardia intestinalis and 3 µM in series [3].

In the case of `N=C(N)c1ccc(OCCCCCOc2ccc(C(=N)N)cc2)cc1` [PENTAMIDINE], the Control in the series on Pneumocystis carinii [24] is 3.66%. Besides, the “No. of dead animals” value with Pneumocystis carinii [25] is given as 2.
